Laboratory results reported in ChEMBL document CHEMBL4359872, “Identification of potent triazolylpyridine nicotinamide phosphoribosyltransferase (NAMPT) inhibitors bearing a 1,2,3-triazole tail group” (Eur J Med Chem, 2019).
Converted amounts (≈) assume the structure as drawn. The source made the active and inactive calls. No cut-off for these calls is given here.

How the values were obtained:
[1] = Cytotoxicity against human SH-SY5Y cells assessed as cell viability at 1 uM measured after 48 hrs by MTT assay relative to control; assay type: cell-based; details: read-out: Activity
[2] = system: SH-SY5Y; assay: Cytotoxicity against human SH-SY5Y cells measured after 48 hrs by MTT assay; assay type: cell-based
[3] = biological target: Nicotinamide phosphoribosyltransferase (Mus musculus, UniProt Q99KQ4); assay: Inhibition of recombinant mouse wild-type NAMPT expressed in bacterial expression system using PRPP as substrate in presence of mouse NMNAT-3 measured for 1 hr by fluorescence assay
Chain of Nicotinamide phosphoribosyltransferase (Q99KQ4 whole entry): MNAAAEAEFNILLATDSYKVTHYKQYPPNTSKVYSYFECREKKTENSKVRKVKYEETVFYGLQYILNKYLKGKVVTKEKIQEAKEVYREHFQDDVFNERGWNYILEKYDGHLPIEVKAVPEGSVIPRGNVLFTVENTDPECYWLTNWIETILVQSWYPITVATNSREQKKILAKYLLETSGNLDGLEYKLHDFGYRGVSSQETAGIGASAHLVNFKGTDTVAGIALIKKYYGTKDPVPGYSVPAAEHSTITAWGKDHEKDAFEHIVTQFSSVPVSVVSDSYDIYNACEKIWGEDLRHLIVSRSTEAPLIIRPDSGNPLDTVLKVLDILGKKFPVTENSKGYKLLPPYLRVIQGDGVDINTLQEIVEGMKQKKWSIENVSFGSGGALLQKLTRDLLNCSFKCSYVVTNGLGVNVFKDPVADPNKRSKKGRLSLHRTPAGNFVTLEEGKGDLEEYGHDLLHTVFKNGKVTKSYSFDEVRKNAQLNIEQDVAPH
How it was run: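 In vitro NAMPT enzymatic assay run as concentration-response curves, with IC50 derived from the curves. Mean ± SD of three independent experiments (n = 6).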

[4] = Kinetic aqueous solubility of the compound in 80:20 PBS/acetonitrile solution at 200 to 500 uM by HTS assay; assay type: physicochemical; details: read-out: Kinetic_solubility
[5] = Permeability across apical side to basolateral side in human Caco2 cells at 30 uM after 4 hrs by HPLC analysis; assay type: ADME, cell-based; details: caco-2, 4 h
How it was run: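 Caco-2 monolayer used to measure apical-to-basal transfer, reported as % permeability and Papp. Terbutaline served as the positive control; n = 3.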

[6] = Half-life in BALB/c mouse at 10 mg/kg, iv administered as single dose measured after 24 hrs by LC-ESI/MS analysis; assay type: ADME, organism-based; details: in vivo
How it was run: (§1)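 Mice given a single 10 mg/kg i.v. injection; serial blood sampling, then half-life, clearance and volume of distribution derived.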

[7] = AUC in BALB/c mouse at 10 mg/kg, iv administered as single dose measured after 24 hrs by LC-ESI/MS analysis; assay type: ADME, organism-based; design: time < 24 hr, dose 10 mg/kg, route intravenous; details: in vivo; how it was run: as §1
[8] = Clearance in BALB/c mouse at 10 mg/kg, iv administered as single dose measured after 24 hrs by LC-ESI/MS analysis; assay type: ADME, organism-based; details: in vivo; how it was run: as §1
[9] = Volume of distribution in BALB/c mouse at 10 mg/kg, iv administered as single dose measured after 24 hrs by LC-ESI/MS analysis; assay type: ADME, organism-based; details: in vivo; how it was run: as §1
[10] = Thermodynamic solubility of compound in water after 24 hrs by LC-UV based shake flask method; assay type: physicochemical; details: buffer
How it was run: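 Thermodynamic water solubility measured by saturation shake flask, with the concentration of the saturated solution reported.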

[11] = Metabolic stability in human liver microsomes assessed as parent compound remaining at 50 uM […] for 60 mins by LC-ESI/MS analysis; assay type: ADME, Microsome; details: read-out: Stability
[12] = Metabolic stability in Wistar Han rat liver microsomes assessed as parent compound remaining at 50 uM […] for 60 mins by LC-ESI/MS analysis; assay type: ADME, Microsome; details: read-out: Stability
[13] = system: Lymphocyte; assay: Genotoxicity in human primary lymphocytes assessed as induction of DNA damage up to 500 uM by GreenScreen assay; assay type: toxicity, cell-based
[14] = Toxicity in Crl:CD Sprague-Dawley rat retina at 100 mg/kg, ip administered once daily for 5 days by hematoxylin and eosin staining based microscopic analysis; assay type: organism-based; details: in vivo, 120 h
[15] = Toxicity in Crl:CD Sprague-Dawley rat heart assessed as hypereosinophilia at 100 mg/kg, ip administered once daily for 5 days by hematoxylin and eosin staining based microscopic analysis; assay type: organism-based; details: in vivo, 120 h
[16] = Toxicity in Crl:CD Sprague-Dawley rat heart assessed as increase in cardiomyocytes cytoplasmic vacuolation at 100 mg/kg, ip administered once daily for 5 days by hematoxylin and eosin staining based microscopic analysis; assay type: organism-based; details: in vivo, 120 h
[17] = Toxicity in Crl:CD Sprague-Dawley rat heart assessed as interstitial expansion at 100 mg/kg, ip administered once daily for 5 days by hematoxylin and eosin staining based microscopic analysis; assay type: organism-based; details: in vivo, 120 h
[18] = system: 4T1; assay: Antitumor activity against mouse 4T1 cells implanted in BALB/c mouse assessed as reduction in tumour volume at 10 mg/kg, ip bid for 12 days by vernier caliper method; assay type: functional, organism-based
How it was run: (§2)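 Tumour cells implanted in the mammary gland. Dosing began at day 14, once tumours were palpable, after randomization into vehicle and treated groups of 4 mice each. Compound given intraperitoneally at 10 mg/kg twice a day for 12 consecutive days. Data are means of two independent experiments.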

[19] = system: 4T1; assay: Antitumor activity against mouse 4T1 cells implanted in BALB/c mouse assessed as reduction in tumor weight at 10 mg/kg, ip bid for 12 days; assay type: functional, organism-based; how it was run: as §2
[20] = system: 4T1; assay: Antitumor activity against mouse 4T1 cells implanted in Balb/c mouse mouse assessed as inhibition of tumor metastasis at 10 mg/kg, ip bid for 12 days measured post last dose by crystal violet staining based thioguanine clonogenic assay; assay type: functional, organism-based; how it was run: as §2
[21] = system: TK6; assay: Genotoxicity in human TK6 cells assessed as induction of DNA damage up to 500 uM by GreenScreen assay; assay type: toxicity, cell-based
[22] = system: Lymphocyte; assay: Genotoxicity in human primary lymphocytes up to 1 mM in presence of S9 fraction by GreenScreen assay; assay type: toxicity, cell-based
[23] = system: TK6; assay: Genotoxicity in human TK6 up to 1 mM in presence of S9 fraction by GreenScreen assay; assay type: toxicity, cell-based
[24] = biological target: Nicotinamide phosphoribosyltransferase (Homo sapiens) (UniProt P43490); assay: Inhibition of NAMPT in human SH-SY5Y cells assessed as reduction in NAD levels at 100 nM measured after 16 hrs by diaphorase and resazurin dye based fluorescence assay relative to control; assay type: cell-based
Chain of Nicotinamide phosphoribosyltransferase (Homo sapiens) (P43490 whole entry, looked up): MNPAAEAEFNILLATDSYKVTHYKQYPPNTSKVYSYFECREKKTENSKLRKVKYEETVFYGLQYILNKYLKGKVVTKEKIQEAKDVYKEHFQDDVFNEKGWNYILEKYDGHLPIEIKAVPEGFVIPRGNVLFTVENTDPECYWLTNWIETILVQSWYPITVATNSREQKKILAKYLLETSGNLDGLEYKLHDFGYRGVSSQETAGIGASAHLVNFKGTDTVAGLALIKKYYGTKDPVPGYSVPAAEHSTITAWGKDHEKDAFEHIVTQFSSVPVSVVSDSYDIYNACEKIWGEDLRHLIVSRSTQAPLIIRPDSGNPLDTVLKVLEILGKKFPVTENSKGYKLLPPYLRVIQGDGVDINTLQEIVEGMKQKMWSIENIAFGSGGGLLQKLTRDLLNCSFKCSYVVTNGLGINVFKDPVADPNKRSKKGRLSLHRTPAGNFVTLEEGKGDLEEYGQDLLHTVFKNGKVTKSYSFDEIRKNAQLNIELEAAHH
How it was run: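 SH-SY5Y cells treated at 100 nM for 16 h, then NAD level reduction measured as % of control. Mean ± SD of two independent experiments (n = 6).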

[25] = Selectivity ratio of EC50 for cytotoxicity against human SH-SY5Y cells to IC50 for recombinant mouse wild-type NAMPT expressed in bacterial expression system; assay type: cell-based
[26] = system: SH-SY5Y; assay: Cytotoxicity against human SH-SY5Y cells assessed as cell viability at 10 uM measured after 48 hrs by MTT assay relative to control; assay type: functional; details: read-out: Activity
[27] = Kinetic aqueous solubility of the compound in 80:20 PBS/acetonitrile solution at 200 uM by HTS assay; assay type: physicochemical; details: buffer

Row | Compound | viability at 48 h, 1 µM [1] | EC50 [2] | IC50 [3] | solubility kinetic [4] | other results
1 | O=C(NCCCCCCCn1cc(-c2cccnc2)nn1)c1ccccc1-n1cc(CN2CCCCC2)nn1 | 15.9% | > 500 nM | 17.1 nM | 200 to 500 µM (≈ 106 to 264 µg/mL) | 
2 | CN(C)Cc1cn(-c2ccccc2C(=O)NCCCCCCCn2cc(-c3cccnc3)nn2)nn1 | 86.6% | 285 nM | 42.4 nM | 200 to 500 µM (≈ 97.5 to 244 µg/mL) | 
3 | O=C(O)c1ccc(-c2ccccc2C(=O)NCCCCCCCn2cc(-c3cccnc3)nn2)cc1 | 22.5% | 224 nM | > 500 nM |  | 
4 | O=C(O)c1ccccc1-c1ccccc1C(=O)NCCCCCCCn1cc(-c2cccnc2)nn1 | 80.9% | > 500 nM | 38.5 nM |  | 
5 | O=C(NCCCCCCCn1cc(-c2cccnc2)nn1)c1ccccc1-n1ccnn1 | 10.5% | 35.4 nM | 3.4 nM | 200 to 500 µM (≈ 86.1 to 215 µg/mL) | permeability [5]: 10.6%; half-life [6]: 3.51 h; AUC at 24 h [7]: 1620 ng·h/mL; clearance [8]: 103 mL/min/kg; Vd [9]: 31.3 L/kg; Therm_solubility [10]: Soluble; remaining at 1 h, 50 µM [11]: 94%; remaining at 1 h, 50 µM [12]: 70%; Activity [13]: Non-Toxic; Activity [14]: Non-Toxic; Activity [15]: Non-Toxic; Activity [16]: Non-Toxic; Activity [17]: Non-Toxic; Activity [18]: Active; Activity [19]: Active; inhibition [20]: Active; Activity [21]: Non-Toxic; Activity [22]: Non-Toxic; Activity [23]: Non-Toxic
6 | CN1CCN(Cc2cn(-c3ccccc3C(=O)NCCCCCCCn3cc(-c4cccnc4)nn3)nn2)CC1 | 87.7% | > 10000 nM | 13.6 nM | 200 to 500 µM (≈ 109 to 271 µg/mL) | permeability [5]: < 1%; inhibition [24]: inactive; Selectivity ratio [25]: 200
7 | O=C(NCCCCCCCn1cc(-c2cccnc2)nn1)c1ccccc1-c1cccnc1 | 15.1% | 36.5 nM | 28.5 nM |  | 
8 | CC(C)N1CCN(Cc2cn(-c3ccccc3C(=O)NCCCCCCCn3cc(-c4cccnc4)nn3)nn2)CC1 | 80.2% | > 10000 nM | 24.7 nM | 200 to 500 µM (≈ 114 to 285 µg/mL) | viability at 10 µM [26]: 64.1%
9 | CCOC(=O)C1CCN(Cc2cn(-c3ccccc3C(=O)NCCCCCCCn3cc(-c4cccnc4)nn3)nn2)CC1 | 14.1% | 61.5 nM | 20.6 nM | 200 to 500 µM (≈ 120 to 300 µg/mL) | 
10 | NC(=O)c1ccccc1-c1ccccc1C(=O)NCCCCCCCn1cc(-c2cccnc2)nn1 | 65.7% | 289 nM | 87.9 nM |  | 
11 | O=C(/C=C/c1cccnc1)NCCCCC1CCN(C(=O)c2ccccc2)CC1 [DAPORINAD] | 9.7% | 2.5 nM |  |  | permeability [5]: 20.5%; Activity [14]: Non-Toxic; Activity [15]: Toxic; Activity [16]: Toxic; Activity [17]: Non-Toxic; Kinetic_solubility [27]: Soluble
